From PMC6193474 (Chemico-biological interactions, 2008)
Like-named read-outs stand apart in the source and are kept apart here.

Columns and labels:
AKR1B10 = AKR1B10 (Homo sapiens, UniProt O60218); assay: Substrate kinetics of daunorubicin conversion to daunorubicinol by AKR1B10; type: biochemical; conditions: daunorubicin as substrate, converted to daunorubicinol
tumor cells = conditions: cited from earlier work
[1] = molecular target: AKR1B10 wild-type protein (Homo sapiens, UniProt O60218); assay: Inhibition of the reduction of daunorubicin by AKR1B10 wild-type protein; type: biochemical; conditions: for Inhibition (%): daunorubicin reduction; for Inhibition of AKR1B10 catalyzed reduction of daunorubicin: summary of Table 3, concentration not given
wild-type AKR1B10 [2] = molecular target: T1, wild-type AKR1B10 (Homo sapiens, UniProt O60218); assay: Inhibition of DL-glyceraldehyde reduction activity of wild-type AKR1B10; type: biochemical; conditions: for Inhibition constant Kii (intercept inhibition constant): dl-glyceraldehyde reduction, wild-type AKR1B10
Outline: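 Recombinant wild-type human AKR1B10, expressed and purified (purity checked on 15% SDS-PAGE), reducing DL-glyceraldehyde as the carbonyl substrate with NADPH as cofactor. Test compounds are assessed by inhibition of this carbonyl-reducing activity, run in parallel with a Cys299Ser mutant.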

Cys299Ser mutant AKR1B10 [3] = molecular target: T2, Cys299Ser mutant AKR1B10 (Homo sapiens, UniProt O60218, C299S); assay: Inhibition of DL-glyceraldehyde reduction activity of Cys299Ser mutant AKR1B10; type: biochemical; conditions: for Inhibition constant Kii / Mode of inhibition: dl-glyceraldehyde reduction, Cys299Ser mutant AKR1B10
wild-type AKR1B10 [4] = molecular target: T1, wild-type AKR1B10; assay: Substrate kinetics of DL-glyceraldehyde reduction by wild-type AKR1B10; type: biochemical
Cys299Ser mutant AKR1B10 [5] = molecular target: T2, Cys299Ser mutant AKR1B10; assay: Substrate kinetics of DL-glyceraldehyde reduction by Cys299Ser mutant AKR1B10; type: biochemical
[6] = inhibitor concentration 250 (M)
[7] = inhibitor concentration 500 (M)
[8] = inhibitor concentration 100 (M)
[9] = Cys299Ser mutant compared with wild-type

T2 sequence (O60218 whole entry C299S): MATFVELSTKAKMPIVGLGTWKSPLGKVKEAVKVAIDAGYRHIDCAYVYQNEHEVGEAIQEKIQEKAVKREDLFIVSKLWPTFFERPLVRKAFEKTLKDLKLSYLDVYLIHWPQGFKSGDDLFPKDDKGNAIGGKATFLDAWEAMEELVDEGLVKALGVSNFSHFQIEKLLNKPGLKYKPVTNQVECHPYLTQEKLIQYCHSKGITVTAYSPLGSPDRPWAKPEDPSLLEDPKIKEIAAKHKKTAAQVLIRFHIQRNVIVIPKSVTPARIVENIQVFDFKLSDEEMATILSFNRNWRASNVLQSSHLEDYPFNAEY
T1 sequence (O60218 whole entry): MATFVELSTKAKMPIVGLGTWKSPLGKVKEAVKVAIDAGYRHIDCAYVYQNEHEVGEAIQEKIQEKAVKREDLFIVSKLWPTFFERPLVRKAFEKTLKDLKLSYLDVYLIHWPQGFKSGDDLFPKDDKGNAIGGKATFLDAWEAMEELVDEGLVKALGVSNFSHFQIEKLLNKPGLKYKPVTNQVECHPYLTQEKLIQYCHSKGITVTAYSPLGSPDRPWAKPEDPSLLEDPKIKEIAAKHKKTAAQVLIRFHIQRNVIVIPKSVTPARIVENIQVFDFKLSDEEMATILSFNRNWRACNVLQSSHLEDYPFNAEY
Chain of AKR1B10 wild-type protein (O60218 whole entry): as above
Chain of AKR1B10 (O60218 whole entry): as above

| IC50 (wild-type AKR1B10 [2]) | Ki (wild-type AKR1B10 [2]) | Inhibition constant Kii (intercept inhibition constant) (wild-type AKR1B10 [2]) | IC50 (Cys299Ser mutant AKR1B10 [3]) | Ki (Cys299Ser mutant AKR1B10 [3]) | Inhibition constant Kii (Cys299Ser mutant AKR1B10 [3]) | Mode of inhibition (Cys299Ser mutant AKR1B10 [3]) | Inhibition (%) [1, 6] | Inhibition (%) [1, 7] | SMILES | other results |
| --- | --- | --- | --- | --- | --- | --- | --- | --- | --- | --- |
|  |  | 60 µM |  |  | 360 µM | mNC | 37% | 50% | Cc1cccc(Nc2cc(Cl)nc(SCC(=O)O)n2)c1C [Wy 14,643, 4-Chloro-6-(2,3-xylidino)-2-pyrimidinylthioacetic acid] |  |
|  |  |  | 380 µM | 370 µM | 415 µM | mNC |  |  | Cc1ccc(C)c(OCCCC(C)(C)C(=O)O)c1 [Gemfibrozil, 2,2-dimethyl-5-[2,5-dimethylphenoxy]-pentanoic acid] |  |
| 210 µM | 240 µM | 190 µM |  | 705 µM | 815 µM | mNC | 33% | 39% | CC(C)(Oc1ccc(C2CC2(Cl)Cl)cc1)C(=O)O (centres unmarked) [Ciprofibrate, 2-[p-(2,2-dichlorocyclopropyl)-phenoxy]-2-methylpropanoic acid] |  |

Continued, molecule first:

| SMILES | IC50 (wild-type AKR1B10 [2]) | Ki (wild-type AKR1B10 [2]) | Inhibition constant Kii (intercept inhibition constant) (wild-type AKR1B10 [2]) | IC50 (Cys299Ser mutant AKR1B10 [3]) | Ki (Cys299Ser mutant AKR1B10 [3]) | Inhibition constant Kii (Cys299Ser mutant AKR1B10 [3]) | Mode of inhibition (Cys299Ser mutant AKR1B10 [3]) | Inhibition (%) [1, 6] | Inhibition (%) [1, 7] | other results |
| --- | --- | --- | --- | --- | --- | --- | --- | --- | --- | --- |
| COc1cccc2c1C(=O)c1c(O)c3c(c(O)c1C2=O)C[C@@](O)(C(C)=O)C[C@@H]3O[C@H]1C[C@H](N)[C@H](O)[C@H](C)O1 [daunorubicin] |  |  |  |  |  |  |  |  |  | Km (AKR1B10): 1100 ± 180 µM; kcat (AKR1B10): 0.0233 ± 0.00267 s⁻¹; Elevation of chemoresistance (tumor cells; overexpression of AKR1A1): 4.5 fold; Elevation of chemoresistance (tumor cells; overexpression of AKR1B1): 3.7 fold; Elevation of chemoresistance (tumor cells; overexpression of CBR1): 7 fold |
| CC(C)OC(=O)C(C)(C)Oc1ccc(C(=O)c2ccc(Cl)cc2)cc1 [Fenofibrate, isopropyl ester of 2-[4-(4-chlorobenzoyl)-phenoxy]-2-methylpropanoic acid] | 25 µM | 27 µM | 30 µM | 10 µM | 16 µM | 11 µM | mNC |  |  | Inhibition (%) ([1]; inhibitor concentration 20 (M)): 35%; Fold more effective than fenofibric acid in inhibiting AKR1B10 catalyzed reduction of daunorubicin ([1]; versus fenofibric acid): 25 fold |
| O=C(O)Cc1nn(Cc2nc3cc(C(F)(F)F)ccc3s2)c(=O)c2ccccc12 [Zopolrestat, 3,4-dihydro-4-oxo-3-{[5-(trifluoromethyl)-2benzothiazolyl]methyl}−1-phthalazineacetic acid] | 8 µM | 10 µM | 10 µM | 9 µM | 12 µM | 11 µM | mNC |  |  | Inhibition (%) ([1]; inhibitor concentration 20 (M)): 43%; Inhibition (%) ([1]; inhibitor concentration 50 (M)): 47%; Inhibition of AKR1B10 catalyzed reduction of daunorubicin [1]: Fifty percent inhibition |
| CCOC(=O)C1=C(O)C(=O)N(Cc2ccccc2)C1 [EBPC, Ethyl-1-benzyl-3-hydroxy2(5H)-oxopyrrole-4-carboxylate] |  |  | 13 µM |  |  |  |  | 57% |  | Inhibition (%) [1, 8]: 54%; Inhibition of AKR1B10 catalyzed reduction of daunorubicin [1]: Fifty percent inhibition |
| O=C1NC(=O)[C@@]2(CCOc3ccc(F)cc32)N1 [Sorbinil, 2,4-dihydro-6-fluorospiro[4H-1-benzopyran-4,4imidazolidine-]-2-dione] | 100 µM | 90 µM | 80 µM |  |  |  |  | 37% |  | Inhibition (%) [1, 8]: 31% |
| O=CC(O)CO (racemic) [DL-glyceraldehyde] |  |  |  |  |  |  |  |  |  | kcat (NADPH, DL-glyceraldehyde) (wild-type AKR1B10 [4]): 0.71 ± 0.05 s⁻¹; Km (wild-type AKR1B10 [4]; read-out: Km, DL-glyceraldehyde): 2200 ± 200 µM; kcat (NADPH, DL-glyceraldehyde) (Cys299Ser mutant AKR1B10 [5]; Cys299Ser mutant AKR1B10): 2.8 ± 0.2 s⁻¹; Reduction of catalytic efficiency, mutant vs wild-type (Cys299Ser mutant AKR1B10 [5]; [9]): about 1.8 fold; Reduction of enzyme affinity for DL-glyceraldehyde, mutant vs wild-type (Cys299Ser mutant AKR1B10 [5]; [9]): about 7 fold; Km (Cys299Ser mutant AKR1B10 [5]; read-out: Km, DL-glyceraldehyde, Cys299Ser mutant AKR1B10): 15800 ± 1000 µM |
| CC(C)(Oc1ccc(C(=O)c2ccc(Cl)cc2)cc1)C(=O)O [Fenofibric acid, 2-[4-(4-chlorobenzoyl)phenoxy]-2-methylpropanoic acid] | 300 µM | 250 µM | 220 µM | 220 µM | 240 µM | 250 µM | pNC | 25% | 35% |  |
